Measured values reported in ChEMBL document CHEMBL2146359, “HCV NS5A replication complex inhibitors. Part 2: investigation of stilbene prolinamides” (Bioorg Med Chem Lett, 2012).
≈ marks a conversion by molar mass, not a printed value.

Assays:
[1] = test system: Bovine viral diarrhea virus 1; assay: Antiviral activity against BVDV1; format: functional, organism-based; conditions: Bovine viral diarrhea virus isolates and strains
[2] = Half life in rat at 1.8 mg/kg, po and iv; format: ADME, organism-based; parameters: dose 1.8 mg/kg, route oral; conditions: in vivo
[3] = Cmax in rat at 1.8 mg/kg, po and iv; format: ADME, organism-based; parameters: dose 1.8 mg/kg, route oral; conditions: in vivo
Rattus norvegicus [4] = assay: Volume of distribution at steady state in rat at 1.8 mg/kg, po and iv; format: ADME, organism-based; parameters: dose 1.8 mg/kg, route oral; conditions: in vivo
Hepatitis C virus = assay: Antiviral activity against HCV genotype 1b infected in human Huh7 cells assessed as inhibition of viral replication by FRET assay; format: functional, organism-based, Hepacivirus hominis; conditions: Huh-7
How it was run: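 Replicon potency values are the means of at least two experiments.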

[5] = Solubility of the compound; format: physicochemical
[6] = AUC in rat at 1.8 mg/kg, iv; format: ADME, organism-based; parameters: dose 1.8 mg/kg, route intravenous; conditions: plasma
[7] = Metabolic stability in rat liver microsomes assessed as compound remaining after 10 mins; format: ADME, Microsome; conditions: read-out: Stability
[8] = AUC in rat at 1.8 mg/kg, po; format: ADME, organism-based; parameters: dose 1.8 mg/kg, route oral; conditions: plasma
[9] = Oral bioavailability in rat at 1.8 mg/kg; format: ADME, organism-based; conditions: in vivo
[10] = Cytotoxicity against human HuH7 cells after 72 hrs by Alamar Blue assay; format: cell-based; conditions: Huh-7 cells
[11] = Permeability across human Caco2 cells; format: ADME, cell-based; conditions: Caco-2, read-out: permeability
[12] = Half life in rat at 2.5 mg/kg, po and iv; format: ADME, organism-based; parameters: dose 2.5 mg/kg, route oral; conditions: in vivo
Rattus norvegicus [13] = assay: AUC in rat at 2.5 mg/kg, iv; format: ADME, organism-based, Plasma; parameters: dose 2.5 mg/kg, route intravenous; conditions: in vivo
Rattus norvegicus [14] = assay: Volume of distribution at steady state in rat at 2.5 mg/kg, po and iv; format: ADME, organism-based; parameters: dose 2.5 mg/kg, route oral; conditions: in vivo
[15] = Half life in rat at 1.6 mg/kg, po and iv; format: ADME, organism-based; parameters: dose 1.6 mg/kg, route oral; conditions: in vivo
Rattus norvegicus [16] = assay: Volume of distribution at steady state in rat at 1.6 mg/kg, po and iv; format: ADME, organism-based; parameters: dose 1.6 mg/kg, route oral; conditions: in vivo
[17] = AUC in rat at 1.6 mg/kg, iv; format: ADME, organism-based; parameters: dose 1.6 mg/kg, route intravenous; conditions: plasma
[18] = AUC in rat at 2.8 mg/kg, po; format: ADME, organism-based; parameters: dose 2.8 mg/kg, route oral; conditions: plasma
Rattus norvegicus [19] = assay: Volume of distribution at steady state in rat at 2.8 mg/kg, po and iv; format: ADME, organism-based; parameters: dose 2.8 mg/kg, route oral; conditions: in vivo
[20] = Half life in rat at 2.8 mg/kg, po and iv; format: ADME, organism-based; parameters: dose 2.8 mg/kg, route oral; conditions: in vivo
[21] = AUC in rat at 2.8 mg/kg, iv; format: ADME, organism-based; parameters: dose 2.8 mg/kg, route intravenous; conditions: plasma
[22] = Oral bioavailability in rat at 2.8 mg/kg; format: ADME, organism-based; conditions: in vivo
[23] = Cmax in rat at 2.8 mg/kg, po and iv; format: ADME, organism-based; parameters: dose 2.8 mg/kg, route oral; conditions: in vivo

Compound	EC50 [1] [µM]	EC50 (Hepatitis C virus) [µM]	CC50 at 72 h [10] [µM]	further results
O=C(Nc1ccc(/C=C/c2ccc(NC(=O)[C@@H]3CCCN3C(=O)OCc3ccccc3)cc2)cc1)[C@@H]1CCCN1C(=O)OCc1ccccc1	> 10	0.00897	> 10	half-life [2]: 4.6 h; Cmax [3]: 4 ng/mL; Vdss (Rattus norvegicus [4]): 4.3 L/kg; solubility [5]: < 1 µg/mL; AUC [6]: 1620 ng·h/mL; remaining at 10 min [7]: 77%; AUC [8]: 37 ng·h/mL; bioavailability [9]: 2%
C[C@@H](C(=O)N1CCC[C@H]1C(=O)Nc1ccc(/C=C/c2ccc(NC(=O)[C@@H]3CCCN3C(=O)[C@H](C)c3ccccc3)cc2)cc1)c1ccccc1	> 10	< 0.005	> 10	
CC(=O)N1CCC[C@H]1C(=O)Nc1ccc(/C=C/c2ccc(NC(=O)[C@@H]3CCCN3C(=O)Cc3ccccc3)cc2)cc1	> 10	0.0015	> 10	Papp [11]: < 1.5 ×10⁻⁶ cm/s; remaining at 10 min [7]: 82%; half-life [12]: 5.2 h; AUC (Rattus norvegicus [13]): 101535 ng·h/mL; Vdss (Rattus norvegicus [14]): 1.2 L/kg
O=C(Nc1ccc(/C=C/c2ccc(NC(=O)[C@@H]3C[C@@H](O)CN3C(=O)OCc3ccccc3)cc2)cc1)[C@@H]1C[C@@H](O)CN1C(=O)OCc1ccccc1	> 10	0.0289	> 10	Papp [11]: 3.5 ×10⁻⁶ cm/s; half-life [15]: 6.4 h; Vdss (Rattus norvegicus [16]): 1 L/kg; remaining at 10 min [7]: 99%; AUC [17]: 2450 ng·h/mL
CCO[C@H]1C[C@@H](C(=O)Nc2ccc(/C=C/c3ccc(NC(=O)[C@@H]4C[C@H](OCC)CN4C(=O)OCc4ccccc4)cc3)cc2)N(C(=O)OCc2ccccc2)C1	> 10	0.015	> 10	
CC(C)(C)O[C@H]1C[C@@H](C(=O)Nc2ccc(/C=C/c3ccc(NC(=O)[C@@H]4C[C@H](OC(C)(C)C)CN4C(=O)OCc4ccccc4)cc3)cc2)N(C(=O)OCc2ccccc2)C1	> 10	0.35	> 10	
CC(C)(C)NC(=O)O[C@@H]1C[C@@H](C(=O)Nc2ccc(/C=C/c3ccc(NC(=O)[C@@H]4C[C@@H](OC(=O)NC(C)(C)C)CN4C(=O)OCc4ccccc4)cc3)cc2)N(C(=O)OCc2ccccc2)C1	> 10	> 10	> 10	
N[C@H]1C[C@@H](C(=O)Nc2ccc(/C=C/c3ccc(NC(=O)[C@@H]4C[C@H](N)CN4C(=O)OCc4ccccc4)cc3)cc2)N(C(=O)OCc2ccccc2)C1	> 10	1.29	> 10	
CN(C)[C@H]1C[C@@H](C(=O)Nc2ccc(/C=C/c3ccc(NC(=O)[C@@H]4C[C@H](N(C)C)CN4C(=O)OCc4ccccc4)cc3)cc2)N(C(=O)OCc2ccccc2)C1	> 10	0.01	> 10	
C[C@H](C(=O)N1CCC[C@H]1C(=O)Nc1ccc(/C=C/c2ccc(NC(=O)[C@@H]3CCCN3C(=O)[C@@H](C)c3ccccc3)cc2)cc1)c1ccccc1	> 10	0.005	> 10	
O=C(Nc1ccc(/C=C/c2ccc(NC(=O)[C@@H]3CCCN3C(=O)c3ccccc3)cc2)cc1)[C@@H]1CCCN1C(=O)c1ccccc1	> 10	0.102	> 10	
CC(=O)N1CCC[C@H]1C(=O)Nc1ccc(/C=C/c2ccc(NC(=O)[C@@H]3CCCN3C(C)=O)cc2)cc1	> 10	2.38	> 10	
O=C(Nc1ccc(/C=C/c2ccc(NC(=O)[C@@H]3CCCN3C(=O)Cc3cccnc3)cc2)cc1)[C@@H]1CCCN1C(=O)Cc1cccnc1	> 10	0.000784	> 10	Papp [11]: 1.6 ×10⁻⁶ cm/s; half-life [2]: 9.3 h; Cmax [3]: 120 ng/mL; Vdss (Rattus norvegicus [4]): 2.9 L/kg; solubility [5]: 53 µg/mL (≈ 82.5 µM); AUC [6]: 3080 ng·h/mL; remaining at 10 min [7]: 88%; AUC [8]: 322 ng·h/mL; bioavailability [9]: 10%
O=C(Nc1ccc(/C=C/c2ccc(NC(=O)[C@@H]3CCCN3C(=O)Cc3ccccn3)cc2)cc1)[C@@H]1CCCN1C(=O)Cc1ccccn1	> 10	0.00222	> 10	
O=C(Nc1ccc(/C=C/c2ccc(NC(=O)[C@@H]3CCCN3C(=O)Cc3ccncc3)cc2)cc1)[C@@H]1CCCN1C(=O)Cc1ccncc1	> 10	0.172	> 10	
O=C(Nc1ccc(/C=C/c2ccc(NC(=O)[C@@H]3CCCN3C(=O)Cc3cccs3)cc2)cc1)[C@@H]1CCCN1C(=O)Cc1cccs1	> 10	0.00128	> 10	
Cn1cccc1CC(=O)N1CCC[C@H]1C(=O)Nc1ccc(/C=C/c2ccc(NC(=O)[C@@H]3CCCN3C(=O)Cc3cccn3C)cc2)cc1	> 10	0.0102	> 10	
Cc1cc(CC(=O)N2CCC[C@H]2C(=O)Nc2ccc(/C=C/c3ccc(NC(=O)[C@@H]4CCCN4C(=O)Cc4cc(C)no4)cc3)cc2)on1	> 10	0.0762	> 10	
Cn1cnc(CC(=O)N2CCC[C@H]2C(=O)Nc2ccc(/C=C/c3ccc(NC(=O)[C@@H]4CCCN4C(=O)Cc4cn(C)cn4)cc3)cc2)c1	> 10	0.0867	> 10	
O=C(Nc1ccc(/C=C/c2ccc(NC(=O)[C@@H]3CCCN3C(=O)Cc3c[nH]cn3)cc2)cc1)[C@@H]1CCCN1C(=O)Cc1c[nH]cn1	> 10	1	> 10	
Cc1nc2sccn2c1C(=O)N1CCC[C@H]1C(=O)Nc1ccc(/C=C/c2ccc(NC(=O)[C@@H]3CCCN3C(=O)c3c(C)nc4sccn34)cc2)cc1	> 10	0.0579	> 10	
O=C(Nc1ccc(/C=C/c2ccc(NC(=O)[C@@H]3CCCN3C(=O)c3c[nH]c4ccccc34)cc2)cc1)[C@@H]1CCCN1C(=O)c1c[nH]c2ccccc12	> 10	0.111	> 10	
Cn1cc(C(=O)N2CCC[C@H]2C(=O)Nc2ccc(/C=C/c3ccc(NC(=O)[C@@H]4CCCN4C(=O)c4cn(C)c5ccccc45)cc3)cc2)c2ccccc21	> 10	0.14	> 10	
O=C(Nc1ccc(/C=C/c2ccc(NC(=O)[C@@H]3CCCN3C(=O)C3Cc4ccccc4O3)cc2)cc1)[C@@H]1CCCN1C(=O)C1Cc2ccccc2O1 (stereo partly specified)	> 10	0.011	> 10	
O=C(Nc1ccc(/C=C/c2ccc(NC(=O)[C@@H]3CCCN3C(=O)c3ccc4occc4c3)cc2)cc1)[C@@H]1CCCN1C(=O)c1ccc2occc2c1	> 10	0.056	> 10	
Cc1nc2ccccn2c1C(=O)N1CCC[C@H]1C(=O)Nc1ccc(/C=C/c2ccc(NC(=O)[C@@H]3CCCN3C(=O)c3c(C)nc4ccccn34)cc2)cc1	> 10	0.0868	> 10	
O=C(Nc1ccc(/C=C/c2ccc(NC(=O)[C@@H]3CCCN3C(=O)c3cccc4ccccc34)cc2)cc1)[C@@H]1CCCN1C(=O)c1cccc2ccccc12	> 10	1.63	> 10	
O=C(Nc1ccc(/C=C/c2ccc(NC(=O)[C@@H]3CCCN3C(=O)c3ccc4ccccc4c3)cc2)cc1)[C@@H]1CCCN1C(=O)c1ccc2ccccc2c1	> 10	10	> 10	
CCc1ccccc1C(=O)N1CCC[C@H]1C(=O)Nc1ccc(/C=C/c2ccc(NC(=O)[C@@H]3CCCN3C(=O)c3ccccc3CC)cc2)cc1	> 10	1.13	> 10	
O=C(Nc1ccc(/C=C/c2ccc(NC(=O)[C@@H]3CCCN3C(=O)CC3CC3)cc2)cc1)[C@@H]1CCCN1C(=O)CC1CC1	> 10	0.062	> 10	Papp [11]: 0.4 ×10⁻⁶ cm/s; solubility [5]: 4.4 µg/mL (≈ 7.74 µM); AUC [18]: 11900 ng·h/mL; remaining at 10 min [7]: 84%; Vdss (Rattus norvegicus [19]): 0.8 L/kg; half-life [20]: 4.9 h; AUC [21]: 18500 ng·h/mL; bioavailability [22]: 64%; Cmax [23]: 1500 ng/mL
